Results reported in ChEMBL document CHEMBL1255221, “Synthesis and evaluation of selected key methyl ether derivatives of vancomycin aglycon” (2010).
≈ marks a conversion by molar mass, not a printed value.

Columns and labels:
Type in all cases: functional
Enterococcus faecalis [1] = test: Antimicrobial activity against vancomycin A-resistant Enterococcus faecalis BM 4166
Outline: (§1)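 MIC measured in a microtiter plate-based antimicrobial assay, in μg/mL. VanA E. faecalis BM4166 is vancomycin- and teicoplanin-resistant; VanB E. faecalis ATCC 51299 is vancomycin-resistant and teicoplanin-sensitive. Both strains carry a vancomycin-inducible resistance pathway, switching from D-Ala-D-Ala to D-Ala-D-Lac cell-wall precursors on glycopeptide exposure.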

Enterococcus faecalis [2] = test: Antimicrobial activity against vancomycin B-resistant Enterococcus faecalis ATCC 51299; outline: as §1
Staphylococcus aureus = test: Antimicrobial activity against Staphylococcus aureus ATCC 25923

SMILES | MIC (Enterococcus faecalis [1]) [µg/mL] | MIC (Enterococcus faecalis [2]) [µg/mL] | MIC (Staphylococcus aureus) [µg/mL]
CN[C@H](CC(C)C)C(=O)N[C@H]1C(=O)N[C@@H](CC(N)=O)C(=O)N[C@H]2C(=O)N[C@H]3C(=O)N[C@H](C(=O)N[C@H](C(=O)O)c4cc(O)cc(O)c4-c4cc3ccc4O)[C@H](O)c3ccc(c(Cl)c3)Oc3cc2cc(c3O[C@@H]2O[C@H](CO)[C@@H](O)[C@H](O)[C@H]2O[C@H]2C[C@](C)(N)[C@H](O)[C@H](C)O2)Oc2ccc(cc2Cl)[C@H]1O [VANCOMYCIN] | 2000 (≈ 1380 µM) | 120 (≈ 82.8 µM) | 
CN[C@@H](CC(C)C)C(=O)N[C@H]1C(=O)N[C@@H](CC(N)=O)C(=O)N[C@H]2C(=O)N[C@H]3C(=O)N[C@H](C(=O)N[C@@H](C(=O)O)c4cc(O)cc(O)c4-c4cc3ccc4O)[C@H](O)c3ccc(c(Cl)c3)Oc3cc2cc(c3O[C@@H]2O[C@H](CO)[C@@H](O)[C@H](O)[C@H]2O[C@H]2C[C@](C)(NCc3ccc(-c4ccc(Cl)cc4)cc3)[C@H](O)[C@H](C)O2)Oc2ccc(cc2Cl)[C@H]1O | 10 (≈ 6.06 µM) | 0.03 (≈ 0.0182 µM) | 0.03 (≈ 0.0182 µM)
CN[C@H](CC(C)C)C(=O)N[C@H]1C(=O)N[C@@H](CC(N)=O)C(=O)N[C@H]2C(=O)N[C@H]3C(=O)N[C@H](C(=O)N[C@@H](C(=O)O)c4cc(OC)cc(O)c4-c4cc3ccc4OC)[C@H](O)c3ccc(c(Cl)c3)Oc3cc2cc(c3O)Oc2ccc(cc2Cl)[C@H]1O | 640 (≈ 546 µM) | 120 (≈ 102 µM) | 10 (≈ 8.53 µM)
CN[C@H](CC(C)C)C(=O)N[C@H]1C(=O)N[C@@H](CC(N)=O)C(=O)N[C@H]2C(=O)N[C@H]3C(=O)N[C@H](C(=O)N[C@@H](C(=O)O)c4cc(O)cc(O)c4-c4cc3ccc4O)[C@H](O)c3ccc(c(Cl)c3)Oc3cc2cc(c3OC)Oc2ccc(cc2Cl)[C@H]1O | 240 (≈ 207 µM) | 40 (≈ 34.5 µM) | 1.25 (≈ 1.08 µM)
CN[C@H](CC(C)C)C(=O)N[C@H]1C(=O)N[C@@H](CC(N)=O)C(=O)N[C@H]2C(=O)N[C@H]3C(=O)N[C@H](C(=O)N[C@@H](C(=O)O)c4cc(OC)cc(OC)c4-c4cc3ccc4OC)[C@H](O)c3ccc(c(Cl)c3)Oc3cc2cc(c3OC)Oc2ccc(cc2Cl)[C@H]1O | 80 (≈ 66.7 µM) | 2.5 (≈ 2.08 µM) | 1.25 (≈ 1.04 µM)
CN[C@H](CC(C)C)C(=O)N[C@H]1C(=O)N[C@@H](CC(N)=O)C(=O)N[C@H]2C(=O)N[C@H]3C(=O)N[C@H](C(=O)N[C@@H](C(=O)O)c4cc(OC)cc(OC)c4-c4cc3ccc4O)[C@H](O)c3ccc(c(Cl)c3)Oc3cc2cc(c3O)Oc2ccc(cc2Cl)[C@H]1O | 640 (≈ 546 µM) | 120 (≈ 102 µM) | 10 (≈ 8.53 µM)
CN[C@H](CC(C)C)C(=O)N[C@H]1C(=O)N[C@@H](CC(N)=O)C(=O)N[C@H]2C(=O)N[C@H]3C(=O)N[C@H](C(=O)N[C@@H](C(=O)OC)c4cc(OC)cc(OC)c4-c4cc3ccc4OC)[C@H](O)c3ccc(c(Cl)c3)Oc3cc2cc(c3OC)Oc2ccc(cc2Cl)[C@H]1O | 40 (≈ 32.9 µM) | 1.25 (≈ 1.03 µM) | 1.25 (≈ 1.03 µM)
CN[C@H](CC(C)C)C(=O)N[C@H]1C(=O)N[C@@H](CC(N)=O)C(=O)N[C@H]2C(=O)N[C@H]3C(=O)N[C@H](C(=O)N[C@@H](C(=O)O)c4cc(OC)cc(OC)c4-c4cc3ccc4OC)[C@H](O)c3ccc(c(Cl)c3)Oc3cc2cc(c3O)Oc2ccc(cc2Cl)[C@H]1O | 640 (≈ 540 µM) | 10 (≈ 8.43 µM) | 
CN[C@H](CC(C)C)C(=O)N[C@H]1C(=O)N[C@@H](CC(N)=O)C(=O)N[C@H]2C(=O)N[C@H]3C(=O)N[C@H](C(=O)N[C@H](C(=O)O)c4cc(O)cc(O)c4-c4cc3ccc4O)[C@H](O)c3ccc(c(Cl)c3)Oc3cc2cc(c3O)Oc2ccc(cc2Cl)[C@H]1O [VANCOMYCIN AGLYCON] | > 100 | > 40 | 0.6 (≈ 0.525 µM)
